# Test results as given in ChEMBL document CHEMBL1177718, “Phosphoramidate ProTides of 2'-C-methylguanosine as highly potent inhibitors of hepatitis C virus. Study of their in vitro and in vivo properties” (J Med Chem, 2010).
# pEC50: −log10 of the molar value.
# Experiments:
# [1] = Selectivity index, […] for rat IEC-6 cells
# [2] = Cytotoxicity against human CEM cells after 72 hrs by celltiter-glo assay; type: cell-based, CCRF-CEM
# Method in brief: (§1)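 Cells kept in log phase of growth throughout the cytotoxicity experiments.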
# [3] = Cmax in ICR mouse plasma at 50 mg/kg, po by LC-MS/MS analysis; type: ADME, organism-based; parameters: dose 50 mg/kg, route oral
# [4] = Selectivity index, […] for human HuH7 cells; parameters: species or system Huh-7
# [5] = Cytotoxicity against rat IEC6 cells after 72 hrs by celltiter-glo assay; type: cell-based; method in brief: as §1
# [6] = Metabolic stability in cynomolgus monkey plasma assessed as compound remaining at 1 ug/ml after 4 hrs; type: ADME, cell-free, Macaca fascicularis; details: read-out: Stability
# Method in brief: (§2)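 Duplicate incubations; compound at final 1 μg/mL in plasma preincubated and kept at […]; samples taken at 30 or 240 min, quenched with ice-cold acetonitrile, centrifuged, supernatant diluted with water; parent quantified by LC-MS/MS (Polar-RP column, formic acid water/acetonitrile gradient, positive ion mode); % remaining reported.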
# [7] = Cytotoxicity against human HuH7 cells after 72 hrs by celltiter-glo assay; type: cell-based, Huh-7
# Method in brief: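 Replicon 1b Huh7 cells seeded 2 × 10⁴/well; after 24 h, 11 serial 2× dilutions from 100 μM (three repeats each) with no-compound control; 72 h at 37 °C, CO₂, log-phase growth; viability by CellTiter-Glo luminescence; CC₅₀ = concentration giving 50% signal.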
# Liver [8] = assay: AUC (0 to 6 hrs) in ICR mouse liver at 50 mg/kg, po by LC-MS/MS analysis; type: ADME, organism-based; parameters: time < 6 hr, dose 50 mg/kg, route oral; details: in vivo
# [9] = Selectivity index, […] for human HepG2 cells
# [10] = Selectivity index, […] for human Caco-2 cells
# [11] = Cytotoxicity against human MT4 cells after 72 hrs by celltiter-glo assay; type: cell-based; method in brief: as §1
# Hepatitis C virus = assay: Antiviral activity against HCV1b infected in human HuH7 cells assessed as inhibition of viral replication after 48 hrs by luciferase reporter gene assay; type: functional, organism-based, Hepacivirus hominis; details: genotype 1b, Huh-7, 48 h
# Method in brief: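 Huh7 cells carrying genotype 1b bicistronic subgenomic replicon, seeded 2 × 10⁴/well without G-418; compounds added 18-24 h later, 48 h exposure; 3× or 4× serial dilutions over 0.0001-10 μM in triplicate/quadruplicate; Renilla luciferase read-out versus untreated cells; EC₅₀ by four-parameter sigmoidal nonlinear regression; at least three independent assays.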
# [12] = Metabolic stability in rat plasma assessed as compound remaining at 1 ug/ml after 30 mins; type: ADME, cell-free; details: read-out: Stability; method in brief: as §2
# [13] = Metabolic stability in mouse plasma assessed as compound remaining at 1 ug/ml after 4 hrs; type: ADME, cell-free; details: read-out: Stability
# [14] = Metabolic stability in dog plasma assessed as compound remaining at 1 ug/ml after 4 hrs; type: ADME, cell-free, Canis lupus familiaris; details: read-out: Stability; method in brief: as §2
# Homo sapiens [15] = species on record: Homo sapiens; assay: Metabolic stability in human plasma assessed as compound remaining at 1 ug/ml after 30 mins
# [16] = Metabolic stability in rat plasma assessed as compound remaining at 1 ug/ml after 4 hrs; type: ADME, cell-free; details: read-out: Stability; method in brief: as §2
# Plasma = assay: Dose normalized AUC in ICR mouse plasma at 50 mg/kg, po by LC-MS/MS analysis; type: ADME, organism-based; parameters: dose 50 mg/kg, route oral; details: in vivo
# [17] = Cytotoxicity against human Caco-2 cells after 72 hrs by celltiter-glo assay; type: cell-based; method in brief: as §1
# [18] = Selectivity index, […] for human CEM cells; parameters: species or system CCRF-CEM
# [19] = Selectivity index, […] for human HEK293 cells
# [20] = Cytotoxicity against human HepG2 cells after 72 hrs by celltiter-glo assay; type: cell-based; method in brief: as §1
# [21] = Metabolic stability in cynomolgus monkey plasma assessed as compound remaining at 1 ug/ml after 30 mins; type: ADME, cell-free, Macaca fascicularis; details: read-out: Stability; method in brief: as §2
# [22] = Cytotoxicity against human HEL cells after 72 hrs by celltiter-glo assay; type: cell-based; method in brief: as §1
# Liver [23] = assay: Dose normalized AUC in ICR mouse liver at 50 mg/kg, po by LC-MS/MS analysis; type: ADME, organism-based; parameters: dose 50 mg/kg, route oral; details: in vivo
# [24] = Metabolic stability in mouse plasma assessed as compound remaining at 1 ug/ml after 30 mins; type: ADME, cell-free; details: read-out: Stability
# Liver [25] = assay: AUC (0 to 24 hrs) in ICR mouse liver at 50 mg/kg, po by LC-MS/MS analysis; type: ADME, organism-based; parameters: time < 24 hr, dose 50 mg/kg, route oral; details: in vivo
# [26] = Selectivity index, […] for human HEL cells
# [27] = Cytotoxicity against human HEK293 cells after 72 hrs by celltiter-glo assay; type: cell-based; method in brief: as §1
# [28] = Metabolic stability in dog plasma assessed as compound remaining at 1 ug/ml after 30 mins; type: ADME, cell-free, Canis lupus familiaris; details: read-out: Stability; method in brief: as §2
# Homo sapiens [29] = species on record: Homo sapiens; assay: Metabolic stability in human plasma assessed as compound remaining at 1 ug/ml after 4 hrs
# [30] = Selectivity index, […] for human MT4 cells
# [31] = Metabolic stability in human liver S9 fraction assessed as compound remaining at 10 uM after 30 mins by HPLC analysis in presence of NADP; type: ADME, subcellular; details: read-out: Stability
# [32] = Metabolic stability in human liver S9 fraction assessed as compound remaining at 10 uM after 30 mins by HPLC analysis in absence of NADP; type: ADME, subcellular; details: read-out: Stability
# [33] = Metabolic stability in human intestine S9 fraction assessed as compound remaining at 10 uM after 30 mins by HPLC analysis in presence of NADP; type: ADME, tissue-based; details: read-out: Stability
# [34] = Metabolic stability in dog liver S9 fraction assessed as compound remaining at 10 uM after 30 mins by HPLC analysis in presence of NADP; type: ADME, subcellular, Canis lupus familiaris; details: read-out: Stability
# [35] = Metabolic stability in dog liver S9 fraction assessed as compound remaining at 10 uM after 30 mins by HPLC analysis in absence of NADP; type: ADME, subcellular, Canis lupus familiaris; details: read-out: Stability
# [36] = Metabolic stability in human intestine S9 fraction assessed as compound remaining at 10 uM after 30 mins by HPLC analysis in absence of NADP; type: ADME, tissue-based; details: read-out: Stability
# [37] = Metabolic stability in dog intestine S9 fraction assessed as compound remaining at 10 uM after 30 mins by HPLC analysis in absence of NADP; type: ADME, tissue-based, Canis lupus familiaris; details: read-out: Stability
# [38] = Metabolic stability in dog intestine S9 fraction assessed as compound remaining at 10 uM after 30 mins by HPLC analysis in presence of NADP; type: ADME, tissue-based, Canis lupus familiaris; details: read-out: Stability
# [39] = Metabolic stability in rat intestine S9 fraction assessed as compound remaining at 10 uM after 30 mins by HPLC analysis in absence of NADP; type: ADME, tissue-based; details: read-out: Stability
# [40] = Metabolic stability in rat liver S9 fraction assessed as compound remaining at 10 uM after 30 mins by HPLC analysis in presence of NADP; type: ADME, subcellular; details: read-out: Stability
# [41] = Metabolic stability in rat liver S9 fraction assessed as compound remaining at 10 uM after 30 mins by HPLC analysis in absence of NADP; type: ADME, subcellular; details: read-out: Stability
# [42] = Metabolic stability in cynomolgus monkey liver S9 fraction assessed as compound remaining at 10 uM after 30 mins by HPLC analysis in presence of NADP; type: ADME, subcellular, Macaca fascicularis; details: read-out: Stability
# [43] = Metabolic stability in cynomolgus monkey intestine S9 fraction assessed as compound remaining at 10 uM after 30 mins by HPLC analysis in presence of NADP; type: ADME, tissue-based, Macaca fascicularis; details: read-out: Stability
# [44] = Metabolic stability in rat intestine S9 fraction assessed as compound remaining at 10 uM after 30 mins by HPLC analysis in presence of NADP; type: ADME, tissue-based; details: read-out: Stability
# [45] = Metabolic stability in cynomolgus monkey liver S9 fraction assessed as compound remaining at 10 uM after 30 mins by HPLC analysis in absence of NADP; type: ADME, subcellular, Macaca fascicularis; details: read-out: Stability
# [46] = Metabolic stability in cynomolgus monkey intestine S9 fraction assessed as compound remaining at 10 uM after 30 mins by HPLC analysis in absence of NADP; type: ADME, tissue-based, Macaca fascicularis; details: read-out: Stability
# [47] = Oral bioavailability in ICR mouse at 50 mg/kg; type: ADME, organism-based; details: in vivo
# [48] = Oral bioavailability in cynomolgus monkey at 50 mg/kg; type: ADME, organism-based, Macaca fascicularis; details: in vivo
smiles,measurement,setting,value
C[C@H](NP(=O)(OC[C@H]1O[C@@H](n2cnc3c(=O)[nH]c(N)nc32)[C@](C)(O)[C@@H]1O)Oc1cccc2ccccc12)C(=O)O[C@@H](C)c1ccccc1 (stereo partly specified),Selectivity Index,[1],>=1000
same,CC50 at 72 h,[2],82 µM
same,Cmax,[3],1.38 µg/mL
same,Selectivity Index,[4],>=1000
same,CC50 at 72 h,[5],> 100 µM
same,"remaining at 4 h, 1 ug/ml",[6],100%
same,CC50 at 72 h,[7],> 100 µM
same,AUC,Liver [8],2596 ng·h/g
same,Selectivity Index,[9],>=1000
same,Selectivity Index,[10],>=1000
same,CC50 at 72 h,[11],87 µM
same,pEC50,Hepatitis C virus,7.10
same,"remaining at 0.5 h, 1 ug/ml",[12],0.8%
same,"remaining at 4 h, 1 ug/ml",[13],0%
same,"remaining at 4 h, 1 ug/ml",[14],92%
same,"remaining at 0.5 h, 1 ug/ml",Homo sapiens [15],100%
same,"remaining at 4 h, 1 ug/ml",[16],0%
same,AUC,Plasma,0.085 µg·h/mL
same,CC50 at 72 h,[17],> 100 µM
same,Selectivity Index,[18],>=1000
same,Selectivity Index,[19],>=1000
same,CC50 at 72 h,[20],> 100 µM
same,"remaining at 0.5 h, 1 ug/ml",[21],100%
same,CC50 at 72 h,[22],> 100 µM
same,AUC,Liver [23],108 ng·h/g
same,"remaining at 0.5 h, 1 ug/ml",[24],3.1%
same,AUC,Liver [25],5390 ng·h/g
same,Selectivity Index,[26],>=1000
same,CC50 at 72 h,[27],> 100 µM
same,"remaining at 0.5 h, 1 ug/ml",[28],97%
same,"remaining at 4 h, 1 ug/ml",Homo sapiens [29],99%
same,Selectivity Index,[30],>=1000
C[C@@]1(O)[C@H](O)[C@@H](COP(=O)(N[C@@H](Cc2ccccc2)C(=O)OCc2ccccc2)Oc2cccc3ccccc23)O[C@H]1n1cnc2c(=O)[nH]c(N)nc21 (stereo partly specified),"remaining at 0.5 h, 10 µM",[31],0%
same,CC50 at 72 h,[7],> 100 µM
same,pEC50,Hepatitis C virus,5.92
same,"remaining at 0.5 h, 10 µM",[32],20%
same,"remaining at 0.5 h, 10 µM",[33],0%
same,"remaining at 0.5 h, 10 µM",[34],4%
same,"remaining at 0.5 h, 10 µM",[35],15%
same,"remaining at 0.5 h, 10 µM",[36],5%
same,"remaining at 0.5 h, 10 µM",[37],0%
same,"remaining at 0.5 h, 1 ug/ml",[24],1%
same,"remaining at 0.5 h, 10 µM",[38],0%
C[C@H](NP(=O)(OC[C@H]1O[C@@H](n2cnc3c(=O)[nH]c(N)nc32)[C@](C)(O)[C@@H]1O)Oc1cccc2ccccc12)C(=O)OCc1ccccc1 (stereo partly specified),"remaining at 0.5 h, 10 µM",[39],46%
same,"remaining at 0.5 h, 10 µM",[31],27%
same,CC50 at 72 h,[7],> 100 µM
same,"remaining at 0.5 h, 10 µM",[40],0%
same,pEC50,Hepatitis C virus,7.21
same,"remaining at 0.5 h, 10 µM",[41],0%
same,"remaining at 0.5 h, 10 µM",[32],41%
same,"remaining at 0.5 h, 1 ug/ml",[12],1.3%
same,"remaining at 0.5 h, 10 µM",[33],0%
same,"remaining at 0.5 h, 10 µM",[42],0%
same,"remaining at 0.5 h, 1 ug/ml",Homo sapiens [15],58%
same,"remaining at 0.5 h, 10 µM",[43],0%
same,"remaining at 0.5 h, 10 µM",[44],30%
same,"remaining at 0.5 h, 10 µM",[45],32%
same,"remaining at 0.5 h, 1 ug/ml",[21],54%
same,"remaining at 0.5 h, 10 µM",[36],49%
same,"remaining at 0.5 h, 1 ug/ml",[24],1.1%
same,"remaining at 0.5 h, 1 ug/ml",[28],67%
same,"remaining at 0.5 h, 10 µM",[46],30%
C[C@@]1(O)[C@H](O)[C@@H](CO)O[C@H]1n1cnc2c(=O)[nH]c(N)nc21 [2'-B-METHYL-GUANOSINE],Cmax,[3],5.2 µg/mL
same,CC50 at 72 h,[7],> 100 µM
same,bioavailability,[47],85%
same,AUC,Liver [8],16510 ng·h/g
same,pEC50,Hepatitis C virus,5.46
same,bioavailability,[48],10%
same,AUC,Plasma,0.411 µg·h/mL
same,AUC,Liver [23],737 ng·h/g
same,AUC,Liver [25],36868 ng·h/g
